Data published in ChEMBL document CHEMBL1151201, “Tolaasins A--E, five new lipodepsipeptides produced by Pseudomonas tolaasii” (2004).

What was measured:
[1] = system: Rhizoctonia solani; test: Antifungal activity against Rhizoctonia solani 1583 after 24 to 48 hrs by soft agar procedure; format: functional
How it was run: (§1)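 Tolaasin stock solutions in distilled water were serially diluted 1:1 and applied as drops onto soft-agar lawns of the test organism. The endpoint recorded was the last dilution that still inhibited growth in the area where the drop was applied.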

[2] = system: Rhodotorula mucilaginosa; test: Antifungal activity against Rhodotorula pilimanae ATCC 26423 after 24 to 48 hrs by soft agar procedure; format: functional; how it was run: as §1
[3] = system: Priestia megaterium; test: Antibacterial activity against Bacillus megaterium ITM 100 after 24 to 48 hrs by soft agar procedure; format: functional; how it was run: as §1
[4] = system: Rhodococcus fascians; test: Antibacterial activity against Rhodococcus fascians NCPPB3067 after 24 to 48 hrs by soft agar procedure; format: functional, Rhodococcoides fascians; how it was run: as §1
[5] = system: Escherichia coli; test: Antibacterial activity against Escherichia coli K-12 ITM103 after 24 to 48 hrs by soft agar procedure; format: functional; how it was run: as §1
[6] = system: Pectobacterium carotovorum; test: Antibacterial activity against Erwinia carotovora subsp. carotovora ICMP 5702 after 24 to 48 hrs by soft agar procedure; format: functional, Pectobacterium carotovorum subsp. carotovorum; how it was run: as §1

SMILES	MIC [1] [µg]	MIC [2] [µg]	MIC [3] [µg]	MIC [4] [µg]	MIC [5] [µg]	MIC [6] [µg]
C/C=C(\NC(=O)[C@H](NC(=O)[C@H](CC(C)C)NC(=O)[C@@H](CCC(N)=O)NC(=O)[C@@H](NC(=O)[C@H](NC(=O)[C@@H](CC(C)C)NC(=O)[C@@H](CO)NC(=O)[C@H](NC(=O)[C@H](CC(C)C)NC(=O)[C@H](CO)NC(=O)[C@H]1CCCN1C(=O)/C(=C/C)NC(=O)CCCC(=O)O)C(C)C)C(C)C)C(C)C)C(C)C)C(=O)N[C@H]1C(=O)N[C@@H]([C@@H](C)CC)C(=O)N[C@@H](CCO)C(=O)N[C@H](CCN)C(=O)N[C@@H](CCCCN)C(=O)O[C@@H]1C [TOLAASIN A]	1.28	5.12	1.28	1.28	>5.12	>5.12
C/C=C(\NC(=O)[C@H](NC(=O)[C@H](CC(C)C)NC(=O)[C@@H](CCC(N)=O)NC(=O)[C@@H](NC(=O)[C@H](NC(=O)[C@@H](CC(C)C)NC(=O)[C@@H](CO)NC(=O)[C@H](NC(=O)[C@H](CC(C)C)NC(=O)[C@H](CO)NC(=O)[C@H]1CCCN1C(=O)/C(=C/C)NC(=O)CC(O)CCCCC)C(C)C)C(C)C)C(C)C)C(C)C)C(=O)N[C@H]1C(=O)N[C@@H](C(C)C)C(=O)N[C@@H](CCO)C(=O)N[C@H](CCN)C(=O)N[C@@H](CCCCN)C(=O)O[C@@H]1C (some centres not stated) [TOLAASIN B]	2.56	>5.12	2.56	1.28	>5.12	>5.12
C/C=C(\NC(=O)[C@H](NC(=O)[C@H](CC(C)C)NC(=O)[C@@H](CCC(N)=O)NC(=O)[C@@H](NC(=O)[C@H](NC(=O)[C@@H](CC(C)C)NC(=O)[C@@H](CO)NC(=O)[C@H](NC(=O)[C@H](CC(C)C)NC(=O)[C@H](CO)NC(=O)[C@H]1CCCN1C(=O)/C(=C/C)NC(=O)CC(O)CCCCC)C(C)C)C(C)C)C(C)C)C(C)C)C(=O)N[C@@H](C(=O)N[C@H](C(=O)N[C@@H](CCO)C(=O)N[C@H](CCN)C(=O)N[C@@H](CCCCN)C(=O)O)[C@@H](C)CC)[C@@H](C)O (some centres not stated) [TOLAASIN C]	5.12	>5.12	>5.12	>5.12	>5.12	>5.12
C/C=C(\NC(=O)[C@H](NC(=O)[C@H](CC(C)C)NC(=O)[C@@H](CCC(N)=O)NC(=O)[C@@H](NC(=O)[C@H](NC(=O)[C@@H](CC(C)C)NC(=O)[C@@H](CO)NC(=O)[C@H](NC(=O)[C@H](CC(C)C)NC(=O)[C@H](CO)NC(=O)[C@H]1CCCN1C(=O)/C(=C/C)NC(=O)CC(O)CCCCC)C(C)C)C(C)C)C(C)C)C(C)C)C(=O)N[C@H]1C(=O)N[C@@H](CC(C)C)C(=O)N[C@@H](CCO)C(=O)N[C@H](CCN)C(=O)N[C@@H](CCCCN)C(=O)O[C@@H]1C (some centres not stated) [TOLAASIN D]	0.16	2.56	0.16	0.16	>5.12	>5.12
C/C=C(\NC(=O)[C@H](NC(=O)[C@H](CC(C)C)NC(=O)[C@@H](CCC(N)=O)NC(=O)[C@@H](NC(=O)[C@H](NC(=O)[C@@H](CC(C)C)NC(=O)[C@@H](CO)NC(=O)[C@H](NC(=O)[C@H](CC(C)C)NC(=O)[C@H](CO)NC(=O)[C@H]1CCCN1C(=O)/C(=C/C)NC(=O)CC(O)CCCCC)C(C)C)C(C)C)C(C)C)C(C)C)C(=O)N[C@H]1C(=O)N[C@@H](CC(C)C)C(=O)NCC(=O)N[C@H](CCN)C(=O)N[C@@H](CCCCN)C(=O)O[C@@H]1C (some centres not stated) [TOLAASIN E]	5.12	>5.12	2.56	2.56	>5.12	>5.12
C/C=C(\NC(=O)[C@H](NC(=O)[C@H](CC(C)C)NC(=O)[C@@H](CCC(N)=O)NC(=O)[C@@H](NC(=O)[C@H](NC(=O)[C@@H](CC(C)C)NC(=O)[C@@H](CO)NC(=O)[C@H](NC(=O)[C@H](CC(C)C)NC(=O)[C@H](CO)NC(=O)[C@H]1CCCN1C(=O)/C(=C/C)NC(=O)CC(O)CCCCC)C(C)C)C(C)C)C(C)C)C(C)C)C(=O)N[C@H]1C(=O)N[C@@H]([C@@H](C)CC)C(=O)NCC(=O)N[C@H](CCN)C(=O)N[C@@H](CCCCN)C(=O)O[C@@H]1C (some centres not stated) [TOLAASIN II]	0.64	5.12	0.64	0.64	>5.12	>5.12
C/C=C(\NC(=O)[C@H](NC(=O)[C@H](CC(C)C)NC(=O)[C@@H](CCC(N)=O)NC(=O)[C@@H](NC(=O)[C@H](NC(=O)[C@@H](CC(C)C)NC(=O)[C@@H](CO)NC(=O)[C@H](NC(=O)[C@H](CC(C)C)NC(=O)[C@H](CO)NC(=O)[C@H]1CCCN1C(=O)/C(=C/C)NC(=O)CC(O)CCCCC)C(C)C)C(C)C)C(C)C)C(C)C)C(=O)N[C@H]1C(=O)N[C@@H]([C@@H](C)CC)C(=O)N[C@@H](CCO)C(=O)N[C@H](CCN)C(=O)N[C@@H](CCCCN)C(=O)O[C@@H]1C (some centres not stated) [TOLAASIN I]	0.32	2.56	0.32	0.32	>5.12	>5.12
